Measured values collected from several papers.
Protocols differ between the studies behind these lines.
NT5E: 5'-nucleotidase (NT5E, Homo sapiens, UniProt P21589)

| Compound | target | read-out | action | technique | concentration | endpoint | result |
| --- | --- | --- | --- | --- | --- | --- | --- |
| O=C(NS(=O)(=O)c1ccc(C(F)(F)F)cc1)c1cc2ccccc2n1Cc1ccc(Br)c2ccccc12 | Xanthine dehydrogenase/oxidase (XDH, Bos taurus, UniProt P80457) | enzyme activity | inhibitor | absorbance | 10 µM | inhibition | 17.2% |
| NC/C(=C\F)COc1cccc(Cn2c(=S)[nH]c(=O)c3[nH]cnc32)c1 | Lactoperoxidase (LPO, Bos taurus, UniProt P80025) | enzyme activity | inhibitor | – | 2.5 µM | remaining activity | 81.1% |
| CC(=O)ON=C1C=CC(=C(C#N)c2ccccc2)C=C1 | Dual specificity tyrosine-phosphorylation-regulated kinase 1A (Dyrk1a, Rattus norvegicus, UniProt Q63470) | enzyme activity | inhibitor | ADP detection | 2 µM | activity vs control | 87% |
| N#Cc1c(C(F)(F)F)cc(-c2ccccc2)nc1SCC(=O)Nc1cccnc1 | NT5E | enzyme activity | inhibitor | – | 10 µM | inhibition | 40% |
| CCCCC(=O)Nc1ccc(-c2ccc3ncn(CCC)c(=O)c3c2)cn1 | Phosphatidylinositol 4-kinase beta (PI4KB, Homo sapiens, UniProt Q9UBF8) | binding | – | competition with immobilised ligand | 0.5 µM | remaining binding | 53% |
| COc1ccc2oc(-c3ccc4nc(N)oc4c3)c/c(=N\c3ccccc3NC(=O)CCN)c2c1 | Platelet-derived growth factor receptor alpha (PDGFRA, Homo sapiens, UniProt P16234) | binding | – | – | 1 µM | remaining binding | 103% |
| Cc1cc(-c2ccccc2)c(C#N)c(SCC(=O)Nc2nccs2)n1 | NT5E | enzyme activity | inhibitor | HPLC | 10 µM | inhibition | 91% |
| C1=C/COCc2cc(ccc2OCCN2CCCC2)Nc2nccc(n2)-c2cccc(c2)COC/1 | Cyclin-dependent kinase 13 (CDK13, Homo sapiens, UniProt Q14004) | cell-free assay | – | – | 0.1 µM | remaining signal | 60% |
